The values below come from PMC4254268 (Cellular signalling, 2014).

One data set is described as follows: Ang-. Conditions: n=3. The class given is in vitro ADME, rat. The procedure, abridged: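 NRK-52E cells grown to confluence are serum-starved 24 h, then kept 48 h in serum-free or 100 uM glycated albumin (MGA) medium. They are harvested, frozen at −80°C and homogenized in 10 mM HEPES, 125 mM NaCl, 10 μM ZnCl2, pH 7.4, then spun at 100,000g. 125I-Ang-(1-7) (0.5 nM) is incubated with 2 μg supernatant protein for 30 min at 37°C and stopped with ice-cold 1.0% phosphoric acid. Products are separated by isocratic reverse-phase HPLC with flow-through γ detection, identified against 125I standards, and reported as fmol/mg/min (Bradford protein).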

Data set [1] relates to ERK1/2 in NRK-52E cells. As to the kind of experiment: TGF-β-induced ERK1/2 phosphorylation by Western blot. The class given is cell-based, rat. Conditions: TGF-β 5 ng/ml, 15 min incubation, n=3. The procedure, abridged: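 Rat kidney proximal epithelial NRK-52E cells in DMEM/F12 with 5% FBS are serum-starved 24 h, then exposed to TGF-β (5 ng/ml) for 15 min. Lysis is in Triton buffer (100 mM NaCl, 50 mM NaF, 5 mM EDTA, 1% Triton X-100, 50 mM Tris-HCl pH 7.4, plus NaVO4, PMSF, leupeptin), followed by sonication and a 10,000 g spin. 10-50 μg protein is run on 10% SDS-PAGE and blotted to PVDF. Phospho-ERK1/2 is detected by HRP chemiluminescence, then the membrane is stripped and reprobed for total ERK1/2. Bands are quantified by densitometry.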
For orientation: A western blot detects proteins with antibodies after separation by electrophoresis.

In data set [2] the test system is NRK-52E cells. The data set is described as follows: Cellular hypertrophy by 3H-leucine incorporation. It counts as cell-based, rat. The note with it: 100 μM MGA 48 h. The procedure, abridged:
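Confluent NRK-52E cells were serum-starved for 24 h, then kept 48 h in serum-free medium ± 100 μM MGA and test agents. Cells were pulsed with 0.5 μCi 3H-leucine for the last 24 h at 37°C, washed in PBS and fixed 15 min in ice-cold 10% TCA. After 5% TCA washes, protein was dissolved in 0.05 N NaOH/0.1% SDS at 37°C and counted by scintillation. Triplicate wells; % of control per well; 5 cell passages.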

Data set [3] relates to α-SMA in NRK-52E cells. As to the kind of experiment: α-SMA protein expression by Western blot. It counts as cell-based, rat. The note with it: 100 μM MGA 48 h. The procedure, abridged:
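After 24 h serum starvation, cells received 100 uM MGA ± test agents for 48 h. Triton lysates were run on 10% SDS-PAGE and transferred to PVDF. Blots were probed overnight at 4°C with mouse anti-α-SMA (1:5000), then anti-mouse HRP (1:3000) and chemiluminescence. Membranes were stripped and re-probed for EFα1 (1:3000) as loading control. Densitometry; 3-4 cell passages.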

The test system of data set [4] is TGF-β release from NRK-52E cells. The data set is described as follows: TGF-β release into cell media by ELISA. The class given is cell-based, rat. Conditions: MGA 48 h. In outline:
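Cells were seeded in 12-well plates, kept serum-free for 24 h, then treated with MGA ± test agents; serum-free cells served as controls. Media were collected on ice and TGF-β measured by ELISA (sensitivity 15 pg/ml). Release was expressed as ng/ml.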
A general note: ELISA stands for enzyme-linked immunosorbent assay.

The test system of data set [5] is NRK-52E cells. As to the kind of experiment: Intracellular angiotensin peptide content by RIA. It counts as cell-based, rat. In outline:
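Cells were serum-free for 24 h, then given 100 uM MGA for 48 h; pellets were snap-frozen. Pellets were boiled 15 min in water, sonicated, acidified to 0.2% TFA and spun at 20,000g for 20 min at 4°C. Peptides were extracted on C18 (eluted in 80% methanol/0.2% TFA) and blanks subtracted. Ang I, Ang II and Ang-(1-7) were measured by separate RIAs; the Ang-(1-7) RIA also detects Ang-(2-7). Paired t-test versus control.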

Data set [6] concerns ERK1/2 in NRK-52E cells. As to the kind of experiment: MGA-induced ERK1/2 phosphorylation by Western blot. It counts as cell-based, rat. Conditions: MGA 48 hours, immunoblot densitometry, n=3. In outline:
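Cells were serum-starved for 24 h, then treated with 100 uM MGA for 48 h. Lysis was in Triton buffer, pH 7.4, with NaVO4, PMSF and leupeptin. 10-50 μg protein was run on 10% SDS-PAGE and transferred to PVDF. Blots were probed overnight at 4°C with anti-phospho-ERK1/2 (1:2000), then stripped and re-probed for total ERK1/2 (1:3000). Detection was HRP chemiluminescence, with densitometry. 3 cell passages.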

For data set [7], the system named is NRK-52E cells. The data set is described as follows: Cell area in immunofluorescent images. Conditions: MGA 48 hours. It counts as cell-based, rat. The procedure, abridged:
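NRK-52E cells were serum-starved for 24 h, then exposed to MGA for 48 h. Immunofluorescent images were taken. Fields were chosen at random and every cell in each field was measured. Cell area was expressed as % of control cell area.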

Data set [8] concerns α-SMA in NRK-52E cells. The data set is described as follows: α-SMA immunofluorescent staining. It counts as cell-based, rat. The note with it: 100 μM MGA 72 h, Ang-(1-7) 100 nM + DAL 10 μM. In outline: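 NRK-52E cells were grown 2 days on chamber slides in 5% FBS medium, then serum-free for 24 h. They were treated 72 h with 100 μM MGA ± test agents and fixed in 2% paraformaldehyde for 15 min. After 0.2% Triton permeabilisation and 3% BSA block, cells were stained overnight at 4°C with mouse anti-α-SMA (1:200), then Alexa Fluor 568 anti-mouse (1:400); nuclei with DAPI. Representative of 3 passages.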

Regarding `CC[C@H](C)[C@H](NC(=O)[C@H](Cc1ccc(O)cc1)NC(=O)[C@@H](NC(=O)[C@H](CCCNC(=N)N)NC(=O)[C@@H](N)CC(=O)O)C(C)C)C(=O)N[C@@H](Cc1c[nH]cn1)C(=O)N1CCC[C@H]1C(=O)O` [Ang-(1-7), Angiotensin-(1-7)], the “Metabolism of Ang-(1-7) to Ang-(1-4), MGA cells (abstract)” value in “Ang-” (supernatant of MGA-treated NRK-52E cells) is given as 175 ± 9 fmol/min/mg protein. In addition, in “Ang-” (supernatant of control NRK-52E cells), the “Metabolism of Ang-(1-7) to Ang-(1-4), control cells (abstract)” value is on record as 115 ± 11 fmol/min/mg protein.

As for TGF-β, the “ERK1/2 phosphorylation, TGF-β alone” value in the data set with ERK1/2 in NRK-52E cells [1] is listed as “stimulated”.

With “MGA: AGE product: BSA incubated with 500 μM methylglyoxal for 24 hours”, in the data set with NRK-52E cells [2], the “Fold increase of 3H-leucine incorporation, MGA alone” value is on record as “approximately 2 fold”. The “Fold induction of α-SMA protein expression, MGA alone” value in the data set with α-SMA in NRK-52E cells [3] (vs control cells) turned out to be 3 fold. In addition, the “TGF-β release, MGA alone” value in data set [4] (ELISA of media, control 0.4 ± 0.1, n=6) was determined as 1.16 ± 0.1 ng/mL. Also, in data set [4] (vs control), the “Fold increase of TGF-β release, MGA alone” value was “approximately 3 fold”. Moreover, the “Intracellular Ang-(1-7) peptide content” value with NRK-52E cells [5] (100 uM MGA 48 h, RIA, mean ± SEM, n=3, control cells 396 ± 59) came out at 219 ± 54 fmol/mg protein. Also, in the data set with NRK-52E cells [5] (100 uM MGA 48 h, RIA, n=3), the “Intracellular Ang I peptide levels vs control” value was “not different” and the “Intracellular Ang II peptide levels vs control” value is listed as “not different”. Moreover, in the data set with NRK-52E cells [5] (MGA exposure 48 hours), the “Reduction of intracellular levels of Ang-(1-7)” value is recorded as “approximately 50%”. In addition, in the data set with ERK1/2 in NRK-52E cells [6], the “Fold increase in density of phosphorylated ERK 1, MGA alone” value is recorded as 2.5 fold and the “Fold increase in density of phosphorylated ERK 2, MGA alone” value was 4 fold. In addition, in the data set with NRK-52E cells [7], the “Fold increase of cell area, MGA alone” value is given as “approximately 4 fold”. The “Cell area, MGA alone” value in the data set on NRK-52E cells [7] (mean ± SEM n=3) is on record as 467 ± 70 % of control.

On to “D-Ala^7-Ang-(1-7) [DAL, reference compound]”, for which the “Effect of DAL on the inhibition of MGA-induced α-SMA expression by Ang-(1-7)” value in the data set with α-SMA in NRK-52E cells [3] (Ang-(1-7) 100 nM + DAL 10 μM) is recorded as “blocked”. Besides, in the data set with α-SMA in NRK-52E cells [8], the “Effect of DAL on the inhibition of MGA-induced MT by Ang-(1-7) (α-SMA staining)” value is listed as “appeared to be reversed”.
